# Laboratory results from ChEMBL document CHEMBL1772954, “Antifungal, cytotoxic and SAR studies of a series of N-alkyl, N-aryl and N-alkylphenyl-1,4-pyrrolediones and related compounds” (Bioorg Med Chem, 2011).
# How the values were obtained:
# Type in all cases: functional
# Candida albicans = test: Antifungal activity against Candida albicans ATCC 10213
# Outline: (§1)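 CLSI M27-A3 broth microdilution in RPMI-1640 buffered to pH 7.0 with MOPS. Inoculum 1-5 × 10^3 CFU/mL. Compound twofold dilutions from 250 to 0.24 µg/ml, final DMSO <1%. Incubated at 35 °C in a moist, dark chamber and read at 48 h. MIC is the lowest concentration giving total growth inhibition. For MFC, 5 µL from clear wells was plated in duplicate on SDA; MFC is the lowest concentration with no growth.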
# Candida tropicalis = test: Antifungal activity against Candida tropicalis C 131 2000; outline: as §1
# Saccharomyces cerevisiae = test: Antifungal activity against Saccharomyces cerevisiae ATCC 9763; outline: as §1
# Cryptococcus neoformans = test: Antifungal activity against Cryptococcus neoformans ATCC 32264; outline: as §1
# Aspergillus fumigatus = test: Antifungal activity against Aspergillus fumigatus ATCC 26934
# Outline: (§2)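 Broth microdilution per CLSI M38-A2 in RPMI-1640 with MOPS at pH 7.0. Inoculum 1-5 × 10^3 CFU/mL, with twofold compound dilutions spanning 250-0.24 µg/ml (final DMSO <1%). Plates incubated at 35 °C, moist and dark, and read when the control fungus had grown. MIC is total growth inhibition. MFC comes from subculturing clear wells in duplicate onto SDA.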
# Aspergillus flavus = test: Antifungal activity against Aspergillus flavus ATCC 9170; outline: as §2
# Aspergillus niger = test: Antifungal activity against Aspergillus niger ATCC 9029; outline: as §2
# Nannizzia gypsea = test: Antifungal activity against Microsporum gypseum C 115 2000
# Outline: (§3)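 Dermatophytes tested by CLSI M38-A2 microdilution in MOPS-buffered RPMI-1640 at pH 7.0. Inoculum 1-5 × 10^3 CFU/mL; compounds 250 to 0.24 µg/ml in twofold steps, final DMSO <1%. Incubated at 28 °C in a moist, dark chamber and read according to control growth. MIC is the lowest concentration with complete inhibition. MFC is the lowest concentration with no growth after duplicate subculture on SDA.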
# Trichophyton rubrum = test: Antifungal activity against Trichophyton rubrum C 113 2000; outline: as §3
# [1] = test system: Trichophyton mentagrophytes; test: Antifungal activity against Trichophyton mentagrophytes ATCC 9972; outline: as §3
Structure (SMILES),MFC (Candida albicans) [µg/mL],MIC (Candida albicans) [µg/mL],MFC (Candida tropicalis) [µg/mL],MIC (Candida tropicalis) [µg/mL],MFC (Saccharomyces cerevisiae) [µg/mL],MIC (Saccharomyces cerevisiae) [µg/mL],MFC (Cryptococcus neoformans) [µg/mL],MIC (Cryptococcus neoformans) [µg/mL],MFC (Aspergillus fumigatus) [µg/mL],MIC (Aspergillus fumigatus) [µg/mL],MFC (Aspergillus flavus) [µg/mL],MIC (Aspergillus flavus) [µg/mL],MFC (Aspergillus niger) [µg/mL],MIC (Aspergillus niger) [µg/mL],MFC (Nannizzia gypsea) [µg/mL],MIC (Nannizzia gypsea) [µg/mL],MFC (Trichophyton rubrum) [µg/mL],MIC (Trichophyton rubrum) [µg/mL],MFC [1] [µg/mL],MIC [1] [µg/mL]
CC1=CC(=O)N(CCCCc2ccccc2)C1O (stereo not given),> 250,> 250,> 250,> 250,> 250,> 250,> 250,> 250,> 250,> 250,> 250,> 250,> 250,> 250,> 250,> 250,> 250,> 250,> 250,> 250
O=C1CCC(=O)N1CCCCc1ccccc1,> 250,> 250,> 250,> 250,> 250,> 250,> 250,> 250,> 250,> 250,> 250,> 250,> 250,> 250,> 250,> 250,> 250,> 250,> 250,> 250
CC1=CC(=O)N(c2ccccc2)C1O (stereo not given),> 250,> 250,> 250,> 250,> 250,> 250,> 250,250,> 250,> 250,> 250,> 250,> 250,> 250,> 250,> 250,> 250,> 250,> 250,> 250
O=C1C(c2ccccc2)=C(c2ccccc2)C(=O)N1Cc1ccccc1,> 250,> 250,> 250,> 250,> 250,> 250,> 250,> 250,> 250,> 250,> 250,> 250,> 250,> 250,> 250,> 250,> 250,> 250,> 250,> 250
CC1=CC(=O)N(CCc2ccccc2)C1O (stereo not given),> 250,> 250,> 250,> 250,> 250,> 250,> 250,> 250,> 250,> 250,> 250,> 250,> 250,> 250,> 250,> 250,> 250,> 250,> 250,> 250
O=C1C(c2ccccc2)=C(c2ccccc2)C(=O)N1CCCCc1ccccc1,> 250,> 250,> 250,> 250,> 250,> 250,> 250,> 250,> 250,> 250,> 250,> 250,> 250,> 250,> 250,> 250,> 250,> 250,> 250,> 250
CC1=CC(=O)N(CCCc2ccccc2)C1O (stereo not given),> 250,> 250,> 250,> 250,> 250,> 250,> 250,250,> 250,> 250,> 250,> 250,> 250,> 250,> 250,250,> 250,250,> 250,250
CC1=C(C)C(=O)N(CCCCc2ccccc2)C1=O,> 250,> 250,> 250,> 250,> 250,> 250,> 250,> 250,> 250,> 250,> 250,> 250,> 250,> 250,> 250,250,250,125,> 250,125
